# Test results from ChEMBL document CHEMBL1127799, “Derivatives of a novel cyclopeptolide. 1. Synthesis, antifungal activity, and structure-activity relationships” (1994).
# Experiments:
# Assay type in all cases: functional
# Candida albicans [1] = assay: Tested for minimum inhibitory concentration against Candida albicans 88 (Candida albicans) at pH 6.5.
# Method in brief: (§1)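 Broth microdilution in malt extract broth, initial pH 6.5, 1×10^3 CFU per 0.2 mL well, from liquid-nitrogen-stored Sabouraud cultures. Compound from 0.08% stock in 5% DMSO/0.2% Tween 80, final 0.05–100 μg/mL. Visual reading after 48 h at 30 °C. MIC = lowest concentration with no detectable growth. Vehicle-only negative controls.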
# Mus musculus [2] = species on record: Mus musculus; assay: Tested for efficacy of compound in experimental systemic candidosis (mouse) after oral treatment at dosage of 8 *200 mg kg e-1
# Method in brief: (§2)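 Systemic candidiasis: female NMRI mice (18–20 g), 10 per group, infected by intravenous injection of 10⁶ CFU C. albicans no. 124 via lateral tail vein. Oral dosing twice daily on 4 consecutive days, starting 2 h before inoculation. Efficacy taken as survival rate up to day 9 after infection.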
# Rattus norvegicus [3] = species on record: Rattus norvegicus; assay: Tested for efficacy of compound in experimental vaginal candidosis (rat) after oral treatment at dosage of 2x 300 mg kg e-1
# Method in brief: (§3)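 Hormonally conditioned female Wistar rats (~150 g), 10 per group, given intravaginal C. albicans no. 124, 3.5×10^4 CFU in 50 μL Sabouraud's glucose broth. Oral dosing twice, 2 h before and 18 h after infection. Vaginal swabs plated on Sabouraud's glucose agar with streptomycin (0.1 mg/mL), 48 h at 37 °C. Cured when C. albicans not reisolated.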
# Candida albicans [4] = assay: Tested for minimum inhibitory concentration against Candida albicans 9 (Candida albicans) at pH 6.5.; method in brief: as §1
# Pichia kudriavzevii [5] = assay: Tested for minimum subinhibitory concentration against Candida krusei 132 (C.k) at pH 6.5.
# Method in brief: (§4)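 Malt extract broth microdilution, initial pH 6.5, inoculum 1×10^3 CFU per 0.2 mL well. Compound diluted from 0.08% stock (5% DMSO/0.2% Tween 80) to final 0.05–100 μg/mL. Macroscopic reading after 48 h, 30 °C. MSIC = lowest concentration giving visible growth inhibition in at least two of three triplicates. Vehicle-only negative controls.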
# Candida tropicalis [6] = assay: Tested for minimum inhibitory concentration against Candida tropicalis 43 (C.t) at pH 6.5.; method in brief: as §1
# Candida albicans [7] = assay: Tested for minimum subinhibitory concentration against Candida albicans 124 (Candida albicans) at pH 6.5.; method in brief: as §4
# Mus musculus [8] = species on record: Mus musculus; assay: Tested for efficacy of compound in experimental systemic candidosis (mouse) after oral treatment at dosage of 8 *100 mg kg e-1; method in brief: as §2
# Candida albicans [9] = assay: Tested for minimum inhibitory concentration against Candida albicans 90 (Candida albicans) at pH 6.5.; method in brief: as §1
# Rattus norvegicus [10] = species on record: Rattus norvegicus; assay: Tested for efficacy of compound in experimental vaginal candidosis (rat) after tropical treatment at dosage of 9x 0.1% drug concentration
# Method in brief: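 Female Wistar rats (~150 g, hormonally conditioned, 10 per group) infected intravaginally with 3.5×10^4 CFU C. albicans no. 124 in 50 μL broth. Intravaginal gel, 0.2 mL, from 2 h post-inoculation, twice daily for 4 days (nine applications). Swabs plated one day after last treatment on Sabouraud's glucose agar with streptomycin, 48 h at 37 °C. Cure = no reisolation.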
# Candida albicans [11] = assay: Tested for minimum subinhibitory concentration against Candida albicans 4 (Candida albicans) at pH 6.5.; method in brief: as §4
# Candida tropicalis [12] = assay: Tested for minimum subinhibitory concentration against Candida tropicalis 43 (C.t) at pH 6.5.; method in brief: as §4
# Candida albicans [13] = assay: Tested for minimum subinhibitory concentration against Candida albicans 26 (Candida albicans) at pH 6.5.; method in brief: as §4
# Candida albicans [14] = assay: Tested for minimum inhibitory concentration against Candida albicans 4 (Candida albicans) at pH 6.5.; method in brief: as §1
# [15] = test system: Meyerozyma guilliermondii; assay: Tested for minimum inhibitory concentration against Candida guilliermondii 80 (C.g) at pH 6.5.; method in brief: as §1
# Candida albicans [16] = assay: Tested for minimum inhibitory concentration against Candida albicans 124 (Candida albicans) at pH 6.5.; method in brief: as §1
# Candida albicans [17] = assay: Tested for minimum subinhibitory concentration against Candida albicans 88 (Candida albicans) at pH 6.5.; method in brief: as §4
# Pichia kudriavzevii [18] = assay: Tested for minimum inhibitory concentration against Candida krusei 132 (C.k) at pH 6.5.; method in brief: as §1
# Mus musculus [19] = species on record: Mus musculus; assay: Tested for efficacy of compound in experimental vaginal candidosis (mouse) after oral treatment at dosage of 4 x150 mg kg e-1
# Method in brief: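 Vaginal candidiasis in hormonally conditioned female NMRI mice (18–20 g), 10 per group, inoculated intravaginally with 50 μL Sabouraud's glucose broth containing 3.5×10^4 CFU C. albicans no. 124. Dosed four times per gavage, 2 h before and 2, 18 and 24 h after infection. Vaginal swabs plated on Sabouraud's glucose agar with streptomycin (0.1 mg/mL), 48 h at 37 °C. Cure = failed reisolation.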
# Candida albicans [20] = assay: Tested for minimum subinhibitory concentration against Candida albicans 9 (Candida albicans) at pH 6.5.; method in brief: as §4
# Candida albicans [21] = assay: Tested for minimum subinhibitory concentration against Candida albicans 90 (Candida albicans) at pH 6.5.; method in brief: as §4
# Candida albicans [22] = assay: Tested for minimum inhibitory concentration against Candida albicans 3 (Candida albicans) at pH 6.5.; method in brief: as §1
# [23] = test system: Meyerozyma guilliermondii; assay: Tested for minimum subinhibitory concentration against Candida guilliermondii 80 (C.g) at pH 6.5.; method in brief: as §4
# Rattus norvegicus [24] = species on record: Rattus norvegicus; assay: Tested for efficacy of compound in experimental vaginal candidosis (rat) after oral treatment at dosage of 2x 150 mg kg e-1; method in brief: as §3
# Candida albicans [25] = assay: Tested for minimum subinhibitory concentration against Candida albicans 3 (Candida albicans) at pH 6.5.; method in brief: as §4
# Candida albicans [26] = assay: Tested for minimum inhibitory concentration against Candida albicans 26 (Candida albicans) at pH 6.5.; method in brief: as §1
# Pichia kudriavzevii [27] = assay: Tested for minimum inhibitory concentration against Candida krusei 132 (C.k) at pH of 6.5.
# Method in brief: (§5)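 Broth microdilution in malt extract broth, initial pH 4.5 or 6.5, with 1×10^3 CFU per 0.2 mL well of thawed stored cultures. Compound stocks were made in 5% DMSO/0.2% Tween 80 and diluted to final 0.05–100 μg/mL. Plates were incubated 48 h at 30 °C and read macroscopically. MIC was the lowest concentration with no detectable growth. Vehicle-only wells served as controls.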
# Candida tropicalis [28] = assay: Tested for minimum inhibitory concentration against Candida tropicalis 43 (C.t) at pH of 4.5.; method in brief: as §5
# [29] = test system: Meyerozyma guilliermondii; assay: Tested for minimum inhibitory concentration against Candida guilliermondii 80 (C.g) at pH of 6.5.; method in brief: as §5
# Candida tropicalis [30] = assay: Tested for minimum inhibitory concentration against Candida tropicalis 43 (C.t) at pH of 6.5.; method in brief: as §5
# Candida albicans [31] = assay: Tested for minimum inhibitory concentration against Candida albicans 124 (Candida albicans) at pH of 4.5.; method in brief: as §5
# [32] = test system: Meyerozyma guilliermondii; assay: Tested for minimum inhibitory concentration against Candida guilliermondii 80 (C.g) at pH of 4.5.; method in brief: as §5
# Candida albicans [33] = assay: Tested for minimum inhibitory concentration against Candida albicans 124 (Candida albicans) at pH of 6.5.; method in brief: as §5
# Pichia kudriavzevii [34] = assay: Tested for minimum inhibitory concentration against Candida krusei 132 (C.k) at pH of 4.5.; method in brief: as §5
compound,measurement,setting,value
CC(=O)N1CCN(c2ccc(OC[C@H]3CO[C@](Cn4ccnc4)(c4ccc(Cl)cc4Cl)O3)cc2)CC1 [KETOCONAZOLE],MIC,Candida albicans [1],> 100 µg/mL
same,Efficacy,Mus musculus [2],100%
same,Efficacy,Rattus norvegicus [3],100%
same,MIC,Candida albicans [4],100 µg/mL
same,MSIC,Pichia kudriavzevii [5],0.78 µg/mL
same,MIC,Candida tropicalis [6],> 100 µg/mL
same,MSIC,Candida albicans [7],0.19 µg/mL
same,Efficacy,Mus musculus [8],100%
same,MIC,Candida albicans [9],> 100 µg/mL
same,Efficacy,Rattus norvegicus [10],73%
same,MSIC,Candida albicans [11],<0.05 µg/mL
same,MSIC,Candida tropicalis [12],6.25 µg/mL
same,MSIC,Candida albicans [13],<0.05 µg/mL
same,MIC,Candida albicans [14],> 100 µg/mL
same,MIC,[15],> 100 µg/mL
same,MIC,Candida albicans [16],> 100 µg/mL
same,MSIC,Candida albicans [17],<0.05 µg/mL
same,MIC,Pichia kudriavzevii [18],> 100 µg/mL
same,Efficacy,Mus musculus [19],100%
same,MSIC,Candida albicans [20],<0.05 µg/mL
same,MSIC,Candida albicans [21],0.39 µg/mL
same,MIC,Candida albicans [22],100 µg/mL
same,MSIC,[23],0.19 µg/mL
same,Efficacy,Rattus norvegicus [24],100%
same,MSIC,Candida albicans [25],0.19 µg/mL
same,MIC,Candida albicans [26],> 100 µg/mL
CC[C@@H](C)[C@H]1C(=O)NCC(=O)N(C)[C@@H](C(C)C)C(=O)N[C@@H](Cc2ccc(OCc3ccc(Cl)cc3)cc2)C(=O)O[C@H](C)C(=O)N2CCCC[C@H]2C(=O)N(C)[C@@H](C(C)C)C(=O)N[C@@H](C(C)C)C(=O)N(C)[C@@H](CC(=O)O)C(=O)N(C)[C@@H]([C@@H](C)CC)C(=O)N1C,MIC,Pichia kudriavzevii [27],> 100 µg/mL
same,MIC,Candida tropicalis [28],> 100 µg/mL
same,MIC,[29],> 100 µg/mL
same,MIC,Candida tropicalis [30],> 100 µg/mL
same,MIC,Candida albicans [31],100 µg/mL
same,MIC,[32],> 100 µg/mL
same,MIC,Candida albicans [33],> 100 µg/mL
same,MIC,Pichia kudriavzevii [34],> 100 µg/mL
CC[C@@H](C)[C@H]1C(=O)NCC(=O)N(C)[C@@H](C(C)C)C(=O)N[C@@H](Cc2ccc(OCc3ccc(Br)cc3)cc2)C(=O)O[C@H](C)C(=O)N2CCCC[C@H]2C(=O)N(C)[C@@H](C(C)C)C(=O)N[C@@H](C(C)C)C(=O)N(C)[C@@H](CC(=O)O)C(=O)N(C)[C@@H]([C@@H](C)CC)C(=O)N1C,MIC,Pichia kudriavzevii [27],> 100 µg/mL
same,MIC,Candida tropicalis [28],> 100 µg/mL
same,MIC,[29],> 100 µg/mL
same,MIC,Candida tropicalis [30],> 100 µg/mL
same,MIC,Candida albicans [31],> 100 µg/mL
same,MIC,[32],> 100 µg/mL
same,MIC,Candida albicans [33],> 100 µg/mL
same,MIC,Pichia kudriavzevii [34],> 100 µg/mL
CC[C@@H](C)[C@H]1C(=O)NCC(=O)N(C)[C@@H](C(C)C)C(=O)N[C@@H](Cc2ccc(OC)cc2)C(=O)O[C@H](C)C(=O)N2CCCC[C@H]2C(=O)N(C)[C@@H](C(C)C)C(=O)N[C@@H](C(C)C)C(=O)N(C)[C@@H](CC(=O)N(CC)CC)C(=O)N(C)[C@@H]([C@@H](C)CC)C(=O)N1C,MIC,Pichia kudriavzevii [27],> 100 µg/mL
same,MIC,Candida tropicalis [28],> 100 µg/mL
same,MIC,[29],> 100 µg/mL
same,MIC,Candida tropicalis [30],> 100 µg/mL
same,MIC,Candida albicans [31],> 100 µg/mL
same,MIC,[32],> 100 µg/mL
same,MIC,Candida albicans [33],> 100 µg/mL
same,MIC,Pichia kudriavzevii [34],> 100 µg/mL
C=CCOc1ccc(C[C@@H]2NC(=O)[C@H](C(C)C)N(C)C(=O)CNC(=O)[C@H]([C@H](C)CC)N(C)C(=O)[C@H]([C@@H](C)CC)N(C)C(=O)[C@H](CC(=O)O)N(C)C(=O)[C@H](C(C)C)NC(=O)[C@H](C(C)C)N(C)C(=O)[C@@H]3CCCCN3C(=O)[C@@H](C)OC2=O)cc1,MIC,Pichia kudriavzevii [27],> 100 µg/mL
same,MIC,Candida tropicalis [28],100 µg/mL
same,MIC,[29],100 µg/mL
same,MIC,Candida tropicalis [30],100 µg/mL
same,MIC,Candida albicans [31],3.13 µg/mL
same,MIC,[32],100 µg/mL
same,MIC,Candida albicans [33],6.25 µg/mL
same,MIC,Pichia kudriavzevii [34],100 µg/mL
